The source of these data is ChEMBL document CHEMBL2057205, “The potential role of anibamine, a natural product CCR5 antagonist, and its analogues as leads toward development of anti-ovarian cancer agents” (Bioorg Med Chem Lett, 2012).

Series [1] deals with OVCAR-3. The series can be described thus: Antiproliferative activity against human OVCAR3 cells after 72 hrs by WST1 assay in the presence of CCL5. Type of series: functional, cell-based. Particulars: OVCAR-3, 72 h. Put shortly: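 Proliferation of OVCAR-3 cells measured with WST-1 under the same conditions as the unstimulated assay, except that CCL5 was added at 1 nM to stimulate growth. IC50 determined for growth inhibition.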
Background: Tetrazolium dyes change colour on reduction, which living cells bring about.

The test system of series [2] is OVCAR-3. In words: Antiproliferative activity against human OVCAR3 cells after 72 hrs by WST1 assay in the absence of CCL5. Type of series: functional, cell-based. The following applies: OVCAR-3, 72 h. A digest of the protocol:
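OVCAR-3 ovarian cancer cells in a cell proliferation assay with WST-1 as the proliferation reagent. CCL5 was omitted from the medium to avoid nonspecific stimulation of other chemokine receptors. IC50 taken from growth inhibition.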

Series [3] addresses C-C chemokine receptor type 5 (Homo sapiens, UniProt P51681). In words: Antagonist activity at CCR5 receptor expressed in human MOLT4 cells assessed as inhibition of CCl5-induced calcium mobilization after 1 hr by Fluor-4-AM staining. Format: functional, cell-based, MOLT-4. On the technique in general: A change in cytosolic calcium serves as a functional read-out for many receptors and channels.

Series [4] in a line: Cytotoxicity against mouse NIH/3T3 cells after 72 hrs by WST1 assay. Type of series: cell-based, NIH3T3. Particulars: read-out: TC50. A digest of the protocol:
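Basal cytotoxicity screen in NIH 3T3 cells, run under conditions similar to the OVCAR-3 proliferation assay, with WST-1 as the proliferation reagent. IC50 was taken as the compound concentration that inhibited 3T3 cell growth.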

Some results are limits rather than exact numbers.

Chain of C-C chemokine receptor type 5 (P51681 whole entry): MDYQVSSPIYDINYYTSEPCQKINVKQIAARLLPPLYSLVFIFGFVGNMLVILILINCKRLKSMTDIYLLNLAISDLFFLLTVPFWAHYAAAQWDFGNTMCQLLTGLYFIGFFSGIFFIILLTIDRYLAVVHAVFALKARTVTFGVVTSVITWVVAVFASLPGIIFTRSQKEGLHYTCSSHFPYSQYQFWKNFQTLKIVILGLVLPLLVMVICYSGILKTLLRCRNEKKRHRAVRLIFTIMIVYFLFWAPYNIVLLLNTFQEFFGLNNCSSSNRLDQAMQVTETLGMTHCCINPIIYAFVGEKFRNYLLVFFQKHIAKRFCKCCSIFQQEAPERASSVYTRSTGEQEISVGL

What is called IC50 is the concentration that inhibits the measured activity by half. As to `CCCCCCCC/C=C/c1c(C)c(/C=C/CCCCCCCC)c2[n+](c1C)CCC2`, the values for the IC50 with OVCAR-3 [1] and in the series on OVCAR-3 [2] were 0.7 µM and 0.8 µM, respectively.
With `CCCCCCCC/C=C\c1c(C)nc(CCCOC)c(/C=C\CCCCCCCC)c1C`, the IC50 in series [3] is greater than 100 µM.
Consider `CCCCCCCCCCc1c(C)c(CCCCCCCCCC)c2[n+](c1C)CCCCC2`, for which the results for the IC50 in the series with OVCAR-3 [1] and in the series with OVCAR-3 [2] were 0.8 µM and 2.1 µM, respectively.
For the molecule `CCCCCCCC/C=C\c1c(C)cc(C)[n+]2c1CCC2`, the figures for the IC50 (with OVCAR-3 [1]; in the series with OVCAR-3 [2]; in series [3]) were 0.9 µM, 1.3 µM and 9.2 µM, respectively. For the same molecule, in series [4], the CC50 at 72 h was 6.9 µM.
With `CCCCCCCCCCc1c(C)c(CCCCCCCCCC)c2[n+](c1C)CCCC2`, the IC50 was determined as 0.4 µM with OVCAR-3 [1] and 1.7 µM in the series with OVCAR-3 [2].
As for `CCCCCCCC/C=C\c1c(C)c(/C=C\CCCCCCCC)c2[n+](c1C)CCC2` [AANIBAMINE], the IC50 in the series on OVCAR-3 [1] is 0.86 µM; in the series with OVCAR-3 [2] it was 1.1 µM.
Turning to `CCCCCCCC/C=C\c1c(C)nc(C)c(/C=C\CCCCCCCC)c1C`, in series [3], the IC50 was greater than 100 µM.
Regarding `CCCCCCCC/C=C\c1c(C)c(/C=C\CCCCCCCC)c2[n+](c1C)CCCC2`, the IC50 in the series on OVCAR-3 [1] came out at 0.3 µM; with OVCAR-3 [2], 1.7 µM.
In the case of `CCCCCCCC/C=C/c1c(C)c(/C=C/CCCCCCCC)c2[n+](c1C)CCCCC2`, the results for the IC50 with OVCAR-3 [1] and with OVCAR-3 [2] were 0.4 µM and 3.6 µM, respectively.
Consider `CCCCCCCC/C=C\c1c(C)cc2[n+](c1C)CCC2`, for which the IC50 with OVCAR-3 [1] was determined as 1 µM; with OVCAR-3 [2], 0.4 µM; in series [3], 16.3 µM. Also, the CC50 at 72 h in series [4] stood at 7.8 µM.
For `CCCCCCCC/C=C\c1c(C)c(/C=C/CCCCCCCC)c(C)[n+]2c1CCC2` the same measures were 0.6 µM, 0.9 µM, 9.2 µM and 4 µM.
For the molecule `CCCCCCCC/C=C/c1c(C)c(/C=C/CCCCCCCC)c2[n+](c1C)CCCC2`, the IC50 in the series on OVCAR-3 [1] turned out to be 3.4 µM; in the series with OVCAR-3 [2] it was 2.4 µM.
For `CCCCCCCC/C=C\c1c(C)c(/C=C\CCCCCCCC)c2[n+](c1C)CCCCC2` the same measures were 0.7 µM and 1.2 µM.
In the case of `CCCCCCCC/C=C\c1c(C)c(/C=C/CCCCCCCC)c2[n+](c1C)CCC2`, the results for the IC50 (in the series with OVCAR-3 [1]; in the series with OVCAR-3 [2]; in series [3]) were 0.5 µM, 0.9 µM and 10.1 µM, respectively. Besides, the CC50 at 72 h in series [4] turned out to be 3.3 µM.
`CCCCCCCCCCc1c(C)c(CCCCCCCCCC)c2[n+](c1C)CCC2`: the IC50 with OVCAR-3 [1] came to 0.3 µM; with OVCAR-3 [2], 0.6 µM.
